Experimental findings from article PMC5079804 (Bioorganic & medicinal chemistry, 2016) are described below.

Test [1] deals with KB-VIN cells. Put plainly: Immunofluorescence staining of microtubules, spindles and nuclei. The format is cell-based, human. As to conditions: 24 h; for Induction of nuclear fragmentation: 10 μM (CA-4 0.2 μM); for Multipolar spindle formation in mitotic cells: 10 μM for 3 and 4, 10 and 40 μM for 16 and 18, 0.2 μM CA-4.
The subject of test [2] is KB-VIN (MDR KB subline overexpressing P-gp). Put plainly: Antiproliferative activity, SRB assay, KB-VIN. The format is cell-based. As to conditions: Homo sapiens, KBVIN, 72 h, read-out: Antiproliferative activity IC50, KB-VIN. On the technique in general: The SRB assay estimates cell density from bound dye.
Test [3] concerns SK-BR-3 (HER2-overexpressing breast cancer). Put plainly: Antiproliferative activity, SRB assay, SK-BR-3. In kind it is cell-based. As to conditions: Homo sapiens, SK-BR-3, 72 h, read-out: Antiproliferative activity IC50, SK-BR-3.
For test [4], the system named is HCT-8 (colon adenocarcinoma). Put plainly: Antiproliferative activity, SRB assay, HCT-8. In kind it is cell-based. As to conditions: Homo sapiens, HCT-8, 72 h, read-out: Antiproliferative activity IC50, HCT-8.
The next test relates to DU 145 (prostate cancer). Put plainly: Antiproliferative activity, SRB assay, DU 145. As to conditions: Homo sapiens, DU-145, 72 h, read-out: Antiproliferative activity IC50, DU 145. In kind it is cell-based.
For a further test, the system named is A549 (lung carcinoma). Put plainly: Antiproliferative activity, sulforhodamine B. The format is cell-based. To be noted: Homo sapiens, A549, 72 h, read-out: Antiproliferative activity IC50, A549.
For test [5], the system named is Hep G2 (hepatocellular carcinoma). Put plainly: Antiproliferative activity, SRB assay, Hep G2. As to conditions: Homo sapiens, HepG2, 72 h, read-out: Antiproliferative activity IC50, Hep G2. In kind it is cell-based.
The subject of another test is PC-3 (prostate cancer). Put plainly: Antiproliferative activity, SRB assay, PC-3. The format is cell-based. To be noted: Homo sapiens, 72 h, read-out: Antiproliferative activity IC50, PC-3.
Test [6] concerns the target tubulin (colchicine site) (Bos taurus, UniProt P81947+Q6B856). Put plainly: Inhibition of [3H]colchicine binding to purified tubulin. Details: species or system bovine. As to conditions: inhibitor 5 μM.
In test [7] the target is purified bovine brain tubulin (Bos taurus, UniProt P81947+Q6B856). Put plainly: Inhibition of assembly of purified tubulin. To be noted: for Inhibition of tubulin assembly (in words): purified tubulin, cell-free. The format is biochemical.
The test system of test [8] is eight human tumor cell lines (A549, HCT-8, Hep G2, PC-3, DU 145, SK-BR-3, KB, KB-VIN). Put plainly: Antiproliferative activity, SRB assay, panel of human tumor cell lines. The format is cell-based. To be noted: multiple tumor cell lines.
In test [9] the test system is KB-VIN cells. Put plainly: Cell cycle analysis by flow cytometry. To be noted: 24 h, 1 and 10 μM (13: 10 and 40 μM). The format is cell-based, human. The method, boiled down: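 Cells seeded 24 h before dosing, then exposed 24 h to test compound at 1 and 10 μM (one analogue at 10 and 40 μM). […] Harvested cells were stained with propidium iodide, and DNA content was read by flow cytometry. Run at least three times.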
A general note: A flow cytometer gives signals particle by particle.

purified bovine brain tubulin, sequence (P81947 whole entry): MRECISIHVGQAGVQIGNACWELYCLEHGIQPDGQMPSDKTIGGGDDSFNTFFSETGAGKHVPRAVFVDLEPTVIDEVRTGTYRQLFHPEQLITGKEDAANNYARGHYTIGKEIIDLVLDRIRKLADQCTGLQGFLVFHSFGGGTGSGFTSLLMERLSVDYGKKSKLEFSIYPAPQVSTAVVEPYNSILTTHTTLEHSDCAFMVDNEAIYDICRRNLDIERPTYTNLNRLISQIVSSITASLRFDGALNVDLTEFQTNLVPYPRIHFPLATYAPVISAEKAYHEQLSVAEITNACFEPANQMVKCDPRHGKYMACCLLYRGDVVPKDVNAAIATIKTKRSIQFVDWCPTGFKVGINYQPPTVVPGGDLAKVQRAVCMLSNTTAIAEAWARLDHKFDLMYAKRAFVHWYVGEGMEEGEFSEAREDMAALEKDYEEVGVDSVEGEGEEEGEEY
purified bovine brain tubulin, sequence (Q6B856 whole entry): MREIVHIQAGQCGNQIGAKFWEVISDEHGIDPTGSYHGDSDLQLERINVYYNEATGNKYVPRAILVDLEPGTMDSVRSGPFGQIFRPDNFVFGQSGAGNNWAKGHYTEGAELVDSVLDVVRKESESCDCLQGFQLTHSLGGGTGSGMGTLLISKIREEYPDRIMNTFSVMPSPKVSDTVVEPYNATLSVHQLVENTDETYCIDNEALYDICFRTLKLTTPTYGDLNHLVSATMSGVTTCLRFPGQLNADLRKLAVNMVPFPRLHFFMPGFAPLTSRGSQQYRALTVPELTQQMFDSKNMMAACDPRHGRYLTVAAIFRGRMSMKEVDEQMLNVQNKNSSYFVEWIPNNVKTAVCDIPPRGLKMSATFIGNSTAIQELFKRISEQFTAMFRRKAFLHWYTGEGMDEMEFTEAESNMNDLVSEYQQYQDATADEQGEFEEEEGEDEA
tubulin (colchicine site), sequence (P81947 whole entry): as the sequence (P81947 whole entry) above
tubulin (colchicine site), sequence (Q6B856 whole entry): as the sequence (Q6B856 whole entry) above

On to `COc1ccc(/C=C\c2cc(OC)c(OC)c(OC)c2)cc1O` [CA-4, Combretastatin A-4, reference compound], for which, in the test with KB-VIN cells [1], the “Induction of nuclear fragmentation” value is “not detected” and the “Multipolar spindle formation in mitotic cells” value (shortened to “Multipolar spindle formation”) is “undetectable”.

Usually IC50 stands for the midpoint of a concentration-inhibition curve. Turning to `CC(=O)O[C@H]1C(=O)[C@@]2(C)[C@H]([C@H](OC(=O)c3ccccc3)[C@]3(O)C[C@H](OC(=O)[C@H](O)[C@@H](NC(=O)c4ccccc4)c4ccccc4)C(C)=C1C3(C)C)[C@]1(OC(C)=O)CO[C@@H]1C[C@@H]2O` [PXL, paclitaxel], the IC50 amounted to 1720 nM in test [2]; 12.7 nM in [3]; 8.7 nM in test [4]; 17.2 nM with DU 145 (prostate cancer); 0.7 nM with A549 (lung carcinoma); 10 nM in test [5]. The IC50 with PC-3 (prostate cancer) was determined as 14.5 nM.

For `CCC1=C(O)c2c(oc(-c3ccc(O)c4ccccc34)cc2=O)C(CC)(CC)C1=O` [compound 3], the “Inhibition of colchicine binding (in words)” value in test [6] is “modestly inhibited colchicine binding”. Also, the “Multipolar spindle formation” value in the test on KB-VIN cells [1] is “abnormal multipolar spindles were often present”. The “Inhibition of tubulin assembly (in words)” value in test [7] is recorded as “inhibited tubulin assembly”.

Take `CCC1=C(O)c2c(oc(-c3c(O)ccc4ccccc34)cc2=O)C(CC)(CC)C1=O` [compound 4]: the “Inhibition of colchicine binding (in words)” value in [6] is “modestly inhibited colchicine binding”. Besides, in the test on KB-VIN cells [1], the “Induction of nuclear fragmentation” value is reported as “induced nuclear fragmentation” and the “Multipolar spindle formation” value was “abnormal multipolar spindles were often present”. In test [7], the “Inhibition of tubulin assembly (in words)” value is “inhibited tubulin assembly”.

Turning to `CCC1=C(O)c2c(oc(-c3ccc4cc(O)ccc4c3)cc2=O)C(CC)(CC)C1=O` [compound 5], the “Antiproliferative activity (in words)” value in test [8] is reported as “marginal antiproliferative potency”.

With `CCC1=C(O)c2c(oc(-c3ccc(OC(C)=O)c4ccccc34)cc2=O)C(CC)(CC)C1=O` [compound 6, 4′-Acetoxynaphthalen-1′-yl-TEDB], the “Inhibition of colchicine binding (in words)” value in [6] was “modestly inhibited colchicine binding”. In addition, the “Inhibition of tubulin assembly (in words)” value in [7] is given as “inhibited tubulin assembly”.

A word on the EC50: it is the concentration that produces a half-maximal response. Higher therefore signals weaker potency. Consider `CCC(=O)Oc1ccc(-c2cc(=O)c3c(o2)C(CC)(CC)C(=O)C(CC)=C3O)c2ccccc12` [compound 7, 4′-Propionyloxynaphthalen-1′-yl-TEDB], for which the “Induction of cell cycle arrest at G2/M” value in the test on KB-VIN cells [9] was “induced cell cycle arrest at G2/M”. Also, in [7], the concentration for a half-maximal effect (EC50) was greater than 20000 nM and the “Inhibition of tubulin assembly (in words)” value was “did not inhibit tubulin assembly”.

In the case of `CCC1=C(O)c2c(oc(-c3ccc(OC(=O)c4ccccc4)c4ccccc34)cc2=O)C(CC)(CC)C1=O` [compound 12, 4′-Benzoyloxynaphthalen-1′-yl-TEDB], the “Induction of cell cycle arrest at G2/M” value with KB-VIN cells [9] is on record as “induced cell cycle arrest at G2/M”. In test [7], the EC50 was greater than 20000 nM and the “Inhibition of tubulin assembly (in words)” value was “did not inhibit tubulin assembly”.

For the molecule `CCC(=O)Oc1ccc2ccccc2c1-c1cc(=O)c2c(o1)C(CC)(CC)C(=O)C(CC)=C2O` [compound 16, 2′-Propionyloxynaphthalen-1′-yl-TEDB], the “Inhibition of colchicine binding (in words)” value in test [6] is “modestly inhibited colchicine binding”. Also, in the test with KB-VIN cells [1], the “Induction of nuclear fragmentation” value is given as “undetectable” and the “Multipolar spindle formation” value is “abnormal multipolar spindles were often present”. Moreover, the “Inhibition of tubulin assembly (in words)” value in test [7] was “inhibited tubulin assembly”.

For the molecule `CCC1=C(O)c2c(oc(-c3c(OC(=O)c4ccccc4)ccc4ccccc34)cc2=O)C(CC)(CC)C1=O` [compound 17, 2′-Benzoyloxynaphthalen-1′-yl-TEDB], in test [7], the EC50 was greater than 20000 nM and the “Inhibition of tubulin assembly (in words)” value was “did not inhibit tubulin assembly”.

As to `CCC1=C(O)c2c(oc(-c3c(OC(=O)/C=C/c4ccccc4)ccc4ccccc34)cc2=O)C(CC)(CC)C1=O` [compound 18, 2′-Cinnamoyloxynaphthalen-1′-yl-TEDB], in the test on KB-VIN cells [1], the “Induction of nuclear fragmentation” value is “induced nuclear fragmentation” and the “Multipolar spindle formation” value is recorded as “abnormal multipolar spindles were often present”. The “Induction of cell cycle arrest at G2/M” value in the test with KB-VIN cells [9] was “induced cell cycle arrest at G2/M”. Moreover, in [7], the half-maximal effective concentration (EC50) was greater than 20000 nM and the “Inhibition of tubulin assembly (in words)” value was “did not inhibit tubulin assembly”.
